{"source": "ChEMBL document CHEMBL4118105", "about": "“High-Affinity Peptidomimetic Inhibitors of the DCN1-UBC12 Protein-Protein Interaction” (J Med Chem, 2018)", "key": {"[1]": {"target": "T1, DCN1-like protein 1 (Homo sapiens, UniProt Q96GG9)", "test": "Inhibition of DCN1-mediated CUL2 neddylation in human SK-MES-1 cells at 10 uM after 16 hrs by Western blot analysis", "assay_type": "cell-based"}, "[2]": {"target": "T1, DCN1-like protein 1", "test": "Inhibition of DCN1-mediated CUL3 neddylation in human H2170 cells assessed as increase in NRF2 level at 10 uM after 16 hrs by Western blot analysis", "assay_type": "cell-based", "procedure,_shortened": "(§1)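 H2170 cells exposed to compound for 16 h, then lysed in Triton X-100 or RIPA buffer with phosphatase inhibitors. Neddylated and unneddylated cullins, NRF2 and CDT1 read by Western blot on whole-cell lysate, with GAPDH as loading control.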"}, "[3]": {"target": "T1, DCN1-like protein 1", "test": "Inhibition of DCN1-mediated CUL4A neddylation in human SK-MES-1 cells at 10 uM after 16 hrs by Western blot analysis", "assay_type": "cell-based"}, "[4]": {"target": "T1, DCN1-like protein 1", "test": "Inhibition of DCN1-mediated CUL4A neddylation in human H2170 cells at 10 uM after 16 hrs by Western blot analysis", "assay_type": "cell-based", "procedure,_shortened": "as §1"}, "[5]": {"target": "T1, DCN1-like protein 1", "test": "Inhibition of DCN1-mediated CUL5 neddylation in human H2170 cells at 10 uM after 16 hrs by Western blot analysis", "assay_type": "cell-based", "procedure,_shortened": "as §1"}, "[6]": {"target": "T1, DCN1-like protein 1", "test": "Inhibition of DCN1 interaction with UBC12 protein in human H2170 cell lysate at 20 uM after 3 hrs by immunoprecipitation assay", "procedure,_shortened": "(§2)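 Endogenous DCN1 pulled down from precleared lysates of treated cells with DCN1 antibody for 3 h, then protein A&G beads at 4 °C overnight with rotation. Beads washed three times in lysis buffer, complexes resolved by SDS−PAGE and immunoblotted.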"}, "[7]": {"target": "T1, DCN1-like protein 1", "test": "Inhibition of DCN1-mediated CUL4B neddylation in human SK-MES-1 cells at 10 uM after 16 hrs by Western blot analysis", "assay_type": "cell-based"}, "[8]": {"target": "T1, DCN1-like protein 1", "test": "Inhibition of DCN1-mediated CUL5 neddylation in human SK-MES-1 cells at 10 uM after 16 hrs by Western blot analysis", "assay_type": "cell-based"}, "[9]": {"target": "T1, DCN1-like protein 1", "test": "Inhibition of DCN1-mediated CUL1 neddylation in human H2170 cells at 10 uM after 16 hrs by Western blot analysis", "assay_type": "cell-based", "procedure,_shortened": "as §1"}, "[10]": {"target": "T1, DCN1-like protein 1", "test": "Inhibition of DCN1-mediated CUL4B neddylation in human H2170 cells at 10 uM after 16 hrs by Western blot analysis", "assay_type": "cell-based", "procedure,_shortened": "as §1"}, "[11]": {"target": "T1, DCN1-like protein 1", "test": "Inhibition of DCN1-mediated CUL3 neddylation in human SK-MES-1 cells at 10 uM after 16 hrs by Western blot analysis", "assay_type": "cell-based"}, "[12]": {"target": "T1, DCN1-like protein 1", "test": "Binding affinity to biotin labeled recombinant N-terminal His6-tagged human DCN1 (58 to 259 residues) expressed in Escherichia coli Rosetta2 cells assessed as dissociation rate constant by biolayer interferometry analysis", "procedure,_shortened": "(§3)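 Biotinylated DCN1 (1:1 molar biotin reagent, 4 °C 2 h, dialysed) loaded on super streptavidin sensors from 10 μg/mL to 11−12 nm response; blocked streptavidin sensors as reference. Run at 30 °C, 1000 rpm, in PBS with 0.1% BSA, 0.01% Tween-20, 2% DMSO; 10 min baseline wash. kon/koff from 1:1 binding model fits; two independent experiments.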"}, "[13]": {"target": "T1, DCN1-like protein 1", "test": "Binding affinity to biotin labeled recombinant N-terminal His6-tagged human DCN1 (58 to 259 residues) expressed in Escherichia coli Rosetta2 cells by biolayer interferometry analysis", "procedure,_shortened": "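Recombinant human DCN1 (58–259) was biotinylated at a 1:1 molar ratio in PBS for 2 h at 4 °C, dialyzed, then loaded on super streptavidin sensors from a 10 μg/mL solution. Blocked streptavidin sensors served as reference.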"}, "[14]": {"target": "T1, DCN1-like protein 1", "test": "Inhibition of DCN1-mediated CUL2 neddylation in human H2170 cells at 10 uM after 16 hrs by Western blot analysis", "assay_type": "cell-based", "procedure,_shortened": "as §1"}, "[15]": {"target": "T1, DCN1-like protein 1", "test": "Binding affinity to biotin labeled recombinant N-terminal His6-tagged human DCN1 (58 to 259 residues) expressed in Escherichia coli Rosetta2 cells assessed as association rate constant by biolayer interferometry analysis", "procedure,_shortened": "as §3"}, "[16]": {"target": "T1, DCN1-like protein 1", "test": "Inhibition of DCN1-mediated CUL1 neddylation in human SK-MES-1 cells at 10 uM after 16 hrs by Western blot analysis", "assay_type": "cell-based"}, "[17]": {"target": "T1, DCN1-like protein 1", "test": "Stabilization of DCN1 in human H2170 cells at 10 uM incubated for 1 hr by cellular thermal shift assay", "assay_type": "cell-based", "procedure,_shortened": "(§4)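 H2170 cells (5 × 10^5 per sample) given compound or DMSO for 1 h, washed three times in PBS, resuspended in PBS with protease inhibitor, and heated at 53 °C for 3 min. Three liquid-nitrogen freeze/thaw-on-ice cycles followed. DCN1 in the supernatant read by Western blot, with GAPDH as loading control.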"}, "[18]": {"target": "T1, DCN1-like protein 1", "test": "Inhibition of DCN1-mediated CUL3 neddylation in human H2170 cells at 10 uM after 16 hrs by Western blot analysis", "assay_type": "cell-based", "procedure,_shortened": "as §1"}, "[19]": {"target": "T1, DCN1-like protein 1", "test": "Stabilization of DCN1 in human H2170 cells incubated for 1 hr by cellular thermal shift assay", "assay_type": "cell-based", "procedure,_shortened": "as §4"}, "[20]": {"target": "T1, DCN1-like protein 1", "test": "Inhibition of DCN1-mediated CUL4A neddylation in human H2170 cells at 0.1 to 10 uM after 16 hrs by Western blot analysis", "assay_type": "cell-based", "procedure,_shortened": "as §1"}, "[21]": {"system": "NCI-H2170", "test": "Effect on UBC12 levels in human NCI-H2170 cells at 5 to 10 uM after 24 hrs by Western blot analysis", "assay_type": "functional, cell-based"}, "[22]": {"target": "T1, DCN1-like protein 1", "test": "Inhibition of DCN1 interaction with UBC12 protein in human H2170 cell lysate after 24 hrs by immunoprecipitation assay", "procedure,_shortened": "as §2"}, "[23]": {"target": "T1, DCN1-like protein 1", "test": "Inhibition of DCN1-mediated CUL3 neddylation in human H2170 cells after 16 hrs by Western blot analysis", "assay_type": "cell-based", "procedure,_shortened": "as §1"}, "[24]": {"target": "T1, DCN1-like protein 1", "test": "Inhibition of DCN1-mediated CUL4A neddylation in human H2170 cells assessed as increase in CDT1 level at 0.1 to 10 uM after 16 hrs by Western blot analysis", "assay_type": "cell-based", "procedure,_shortened": "as §1"}, "[25]": {"target": "T1, DCN1-like protein 1", "test": "Inhibition of DCN1-mediated CUL5 neddylation in human H2170 cells at 0.1 to 10 uM after 16 hrs by Western blot analysis", "assay_type": "cell-based", "procedure,_shortened": "as §1"}, "[26]": {"target": "T1, DCN1-like protein 1", "test": "Inhibition of DCN1-mediated CUL2 neddylation in human H2170 cells at 0.1 to 10 uM after 16 hrs by Western blot analysis", "assay_type": "cell-based", "procedure,_shortened": "as §1"}, "[27]": {"test": "Equilibrium aqueous solubility of the compound in phosphate buffer of pH 7.4 after 24 hrs by shake-flask method", "assay_type": "physicochemical", "procedure,_shortened": "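Excess solid was suspended in phosphate buffer pH 7.4, sonicated 30 min, then shaken 24 h at room temperature. Suspensions were centrifuged at 15 000 rpm for 15 min and filtered through 0.45 μm membranes. The saturated concentration was read by UV at each compound's absorption maximum, found by spectrum scan.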"}, "[28]": {"target": "T1, DCN1-like protein 1", "test": "Inhibition of DCN1-mediated CUL3 neddylation in human SK-MES-1 cells up to 10 uM after 16 hrs by Western blot analysis", "assay_type": "cell-based"}, "[29]": {"target": "T1, DCN1-like protein 1", "test": "Inhibition of DCN1-mediated CUL4B neddylation in human H2170 cells at 0.1 to 10 uM after 16 hrs by Western blot analysis", "assay_type": "cell-based", "procedure,_shortened": "as §1"}, "[30]": {"system": "NCI-H2170", "test": "Effect on DCN1 levels in human NCI-H2170 cells at 5 to 10 uM after 24 hrs by Western blot analysis", "assay_type": "functional, cell-based"}, "[31]": {"target": "T1, DCN1-like protein 1", "test": "Inhibition of DCN1-mediated CUL3 neddylation in human H2170 cells assessed as increase in NRF2 level at 0.1 to 10 uM after 16 hrs by Western blot analysis", "assay_type": "cell-based", "procedure,_shortened": "as §1"}}, "note": "pKd: −log10 of the molar value. The source made the active and inactive calls. The calls are words filed in the database; no cut-off is given here."}
{"molecule": "CCC(=O)N[C@@H](Cc1nc2ccc(Cl)cc2s1)C(=O)N[C@H](C(=O)N[C@@H](CCCCN)C(=O)N[C@@H]1CCOc2ccccc21)C1CCNCC1", "values": [{"measurement": "inhibition", "setting": "[1]", "result": "inactive"}, {"measurement": "inhibition", "setting": "[2]", "result": "inactive"}, {"measurement": "inhibition", "setting": "[3]", "result": "inactive"}, {"measurement": "inhibition", "setting": "[4]", "result": "inactive"}, {"measurement": "inhibition", "setting": "[5]", "result": "inactive"}, {"measurement": "inhibition", "setting": "[6]", "result": "inactive"}, {"measurement": "inhibition", "setting": "[7]", "result": "inactive"}, {"measurement": "inhibition", "setting": "[8]", "result": "inactive"}, {"measurement": "inhibition", "setting": "[9]", "result": "inactive"}, {"measurement": "inhibition", "setting": "[10]", "result": "inactive"}, {"measurement": "inhibition", "setting": "[11]", "result": "inactive"}, {"measurement": "K", "setting": "[12]", "result": 2.6, "unit": "×10⁻³ /s"}, {"measurement": "pKd", "setting": "[13]", "result": 5.83}, {"measurement": "inhibition", "setting": "[14]", "result": "inactive"}, {"measurement": "K", "setting": "[15]", "result": 2.4, "unit": "×10³ /M/s"}, {"measurement": "inhibition", "setting": "[16]", "result": "inactive"}, {"measurement": "Activity", "setting": "[17]", "result": "inactive"}, {"measurement": "inhibition", "setting": "[18]", "result": "inactive"}]}
{"molecule": "CCC(=O)N[C@@H](Cc1nc2ccc(Cl)cc2s1)C(=O)N[C@H](C(=O)N[C@@H](CCCCN)C(=O)N[C@@H]1CCOc2ccccc21)C1CCOCC1", "values": [{"measurement": "Activity", "setting": "[19]", "result": "Dose-dependent effect"}, {"measurement": "inhibition", "setting": "[20]", "result": "inactive"}, {"measurement": "Activity", "setting": "[21]", "result": "inactive"}, {"measurement": "inhibition", "setting": "[22]", "result": "Dose-dependent effect"}, {"measurement": "inhibition", "setting": "[23]", "result": "Dose-dependent effect"}, {"measurement": "inhibition", "setting": "[24]", "result": "inactive"}, {"measurement": "inhibition", "setting": "[25]", "result": "inactive"}, {"measurement": "inhibition", "setting": "[9]", "result": "Active"}, {"measurement": "inhibition", "setting": "[26]", "result": "inactive"}, {"measurement": "K", "setting": "[12]", "result": 2, "unit": "×10⁻³ /s"}, {"measurement": "solubility thermodynamic at 24 h", "setting": "[27]", "result": 54, "unit": "µM"}, {"measurement": "pKd", "setting": "[13]", "result": 8.17}, {"measurement": "inhibition", "setting": "[28]", "result": "Active"}, {"measurement": "inhibition", "setting": "[29]", "result": "inactive"}, {"measurement": "K", "setting": "[15]", "result": 2.9, "unit": "×10⁵ /M/s"}, {"measurement": "Activity", "setting": "[30]", "result": "inactive"}, {"measurement": "inhibition", "setting": "[31]", "result": "Active"}]}
